Series [1] is classed as in vivo, human. Particulars: for AUC0–∞ ratio of geometric means (90%CI) / Cmax ratio of geometric means (90%CI) / CL/F ratio of geometric means (90%CI) / Vz/F ratio of geometric means (90%CI): ANOVA; for Tmax median difference (90%CI): Hodges-Lehmann estimate; for t1/2 geometric mean difference: severely renal impaired vs healthy matched.
For series [2] the following is noted: cited from earlier work.
The format of series [3] is in vivo, human. Particulars: M12. Put shortly:
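Urine collected predose (≤60 min before dosing) and over 0‒8, 8‒24, 24‒48 and 48‒72 h postdose. M12 measured by achiral LC-MS/MS (LLOQ 5 ng/mL). Excreted amount = urine concentration × interval urine volume. Renal clearance = cumulative 72-h urinary M12 divided by plasma AUC0–72. Summarised descriptively by group.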

For series [4] the following is noted: cited from earlier work. This is another data set of the same source.
A short description of the next series: Safety monitoring. It is filed as in vivo, human. Particulars: for subjects reporting AEs: single oral 30 mg. Put shortly: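 Subjects were confined from the evening before dosing through the PK sampling period. Monitoring ran throughout the study and covered adverse events, complete physical examinations, vital signs, 12-lead ECGs, clinical laboratory safety tests and prior and concomitant medications. Follow-up safety visit 11‒18 days after dosing.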

For series [5] the following is noted: population pharmacokinetic model built in a phase 3 study; cited from earlier work.
For series [6] the following is noted: moderate and severe hepatic impairment; cited from earlier work.
The conditions of series [7]: cited from earlier work. The source holds these as a separate data set.
Setting [8] is: M12, mild renal impaired/healthy matched.
The mark [9] stands for this setting: M12, moderate renal impaired/healthy matched.
The mark [10] stands for this setting: M12, severe renal impaired/healthy matched.
Setting [11] is: M12, subjects with mild renal impairment.
Where [12] appears, read: M12, subjects with moderate renal impairment.
[13] abbreviates: M12, subjects with severe renal impairment.
Where [14] appears, read: apremilast, mild renal impaired/healthy matched.
Setting [15] is: apremilast, moderate renal impaired/healthy matched.
The mark [16] stands for this setting: apremilast, moderate renal impairment group.
[17] abbreviates: apremilast, severe renal impaired/healthy matched.
Where [18] appears, read: apremilast, severe renal impairment vs healthy matched.
Where [19] appears, read: apremilast, subjects with severe renal impairment.
Setting [20] is: healthy subjects, single oral dose.

Data on three compounds can be found in paper PMC5132082 (Clinical Pharmacology in Drug Development, 2016).

The structures appear in SMILES notation. Read-outs that look alike come from different tables or passages of the source. Marks after values point to notes of the source that are not given here.

As for `CCOc1cc([C@@H](CS(C)(=O)=O)N2C(=O)c3cccc(NC(C)=O)c3C2=O)ccc1O[C@@H]1O[C@H](C(=O)O)[C@@H](O)[C@H](O)[C@H]1O` [M12, O‐desmethyl apremilast glucuronide], the results for the “AUC0–∞ ratio of geometric means (90%CI)” value in series [1] (setting [8]), in series [1] (setting [9]) and in series [1] (setting [10]) were 129.6 (99.5–168.8) %, 161.4 (122.8–212.3) % and 291.7 (204.3–416.4) %, respectively. Besides, the “Cmax ratio of geometric means (90%CI)” value in series [1] (setting [8]) is listed as 130.8 (91.7–186.6) %; in series [1] (setting [9]) it was 116.9 (81.9–166.8) %; in series [1] (setting [10]), 142.9 (106.3–192.1) %. Moreover, the “Tmax median difference (90%CI)” value in series [1] (M12, severe renal impaired vs healthy matched) is recorded as 6.25 (2.975–11.0) h. For the same compound, the “t1/2 geometric mean difference” value in series [1] (M12) is reported as 10.498 ^d (NC) h. Besides, the “AUC0–∞ higher than in healthy matched subjects” value in series [1] (setting [11]) came out at 29.6%; in series [1] (setting [12]), 61.4%. Moreover, the “Cmax higher than in healthy matched subjects” value is listed as 30.8% in series [1] (setting [11]) and 16.9% in series [1] (setting [12]). For the same compound, the “Tmax delayed compared with healthy matched subjects” value in series [1] (M12, subjects with renal impairment (severe study), P ≤ .05) was “≈ 6.25 hours”. Further, the “increase in AUC0–∞ vs healthy matched subjects” value in series [1] (setting [13]) worked out at 191.7%. In addition, in series [1] (setting [13]), the “increase in Cmax vs healthy matched subjects” value came to 42.9%. For the same compound, in series [2], the pharmacological activity entry was “pharmacologically inactive”. The “geometric mean renal clearance” value in series [3] (healthy subjects matched with subjects with mild renal impairment) was found to be 3.67 L/h; in series [3] (healthy subjects matched with subjects with moderate renal impairment), 3.02 L/h; in series [3] (subjects with mild renal impairment, urine 0-72 h / plasma AUC 0-72 h), 2.35 L/h; in series [3] (subjects with moderate renal impairment), 1.84 L/h. The renal clearance decreased result in series [3] (subjects with mild or moderate renal impairment) is listed as “≈ 40%”. For the same compound, the “share of the circulating radioactivity” value in series [4] (after a single oral dose of [14C]apremilast) is listed as 39%.
Take `CCOc1cc([C@@H](CS(C)(=O)=O)N2C(=O)c3cccc(NC(C)=O)c3C2=O)ccc1OC` [apremilast]: in “Safety monitoring” (both studies), the “deaths or AEs leading to discontinuation” value is given as “No deaths or AEs leading to discontinuation occurred”. Besides, the overall safety finding result in “Safety monitoring” (both studies, single oral 30-mg dose) was “no unexpected AEs or safety signals”. For the same compound, the “subjects with AEs considered possibly related to study medication or procedures” value in the series “Safety monitoring” (healthy matched group of severe study) was 2; in “Safety monitoring” (severe renal impairment group) it was 3. Moreover, the “subjects reporting AEs” value in the series “Safety monitoring” (healthy matched group of severe study (n = 8)) is 2; in the series “Safety monitoring” (healthy matched groups of mild and moderate study (n = 16)), 5; in the series “Safety monitoring” (mild renal impairment group (n = 8)), 2; in the series “Safety monitoring” (moderate renal impairment group (n = 8)), 2; in the series “Safety monitoring” (severe renal impairment group (n = 8)), 4. Further, the “subjects with AEs suspected to be related to study medication or procedures” value in “Safety monitoring” (healthy matched groups of mild and moderate study) turned out to be 3; in the series “Safety monitoring” (mild renal impairment group), 2; in the series “Safety monitoring” (moderate renal impairment group), 1. In addition, the “disease effect of PsA: slower clearance” value in series [5] is listed as “≈ 36%”. Besides, the “effect of hepatic impairment on pharmacokinetic profile” value in series [6] is “largely unaffected”. The “Tmax median difference (90%CI)” value was 0.0 (‐1.00 to 1.00) P > .9999 h in series [1] (apremilast, mild renal impaired vs healthy matched); 1.0 (‐0.50 to 2.50) P = .25 h in series [1] (apremilast, moderate renal impaired vs healthy matched); 0.00 (‐1.5 to 1.5) P > .9999 h in series [1] (apremilast, severe renal impaired vs healthy matched). For the same compound, the figures for the “AUC0–∞ ratio of geometric means (90%CI)” value in series [1] (setting [14]), in series [1] (setting [15]) and in series [1] (setting [17]) were 85.9 (65.8–112.0) %, 122.1 (93.6–159.3) % and 188.5 (132.5–268.0) %, respectively. For the same compound, the entries for the “CL/F ratio of geometric means (90%CI)” value in series [1] (setting [14]), in series [1] (setting [15]) and in series [1] (setting [17]) were 116.5 (89.3–151.9) %, 81.9 (62.8–106.8) % and 53.10 (37.3–75.4) %, respectively. For the same compound, the “Cmax ratio of geometric means (90%CI)” value in series [1] (setting [14]) is reported as 106.2 (84.7–133.1) %; in series [1] (setting [15]) it was 87.5 (69.8–109.7) %; in series [1] (setting [17]) it was 141.6 (102.9–194.8) %. Further, the entries for the “Vz/F ratio of geometric means (90%CI)” value in series [1] (setting [14]) and in series [1] (setting [15]) were 120.4 (92.2–157.2) % and 103.2 (79.0–134.8) %, respectively. In series [1] (setting [16]), the “AUC0–∞ higher relative to healthy matched subjects” value was “≈ 22%”. The “Cmax lower relative to healthy matched subjects” value in series [1] (setting [16]) was “≈ 13%”. The “Vz/F ratio of geometric means” value in series [1] (apremilast, severe renal impaired/healthy matched, 90%CI not calculated) is recorded as 67.35 (NC) %. In series [1] (setting [18]), this compound displayed a VZ/F decreased of around 32.7%. For the same compound, the t1/2 prolonged entry in series [1] (setting [18]) is “≈ 27%”. Moreover, the “t1/2 geometric mean difference” value in series [1] (apremilast) is 2.485 ^d (NC) h. The “AUC0–∞ higher compared with healthy matched subjects” value in series [1] (setting [19]) was 88.5% and ≈ 89%. Also, the “Cmax higher compared with healthy matched subjects” value in series [1] (setting [19]) is listed as 41.6%. For the same compound, the “apparent clearance relative to that of healthy matched subjects” value in series [1] (setting [19]) is given as “≈ 53%”. Moreover, the absolute bioavailability result in series [4] (setting [20]) is listed as “≈ 73%”. Moreover, the “given dose excreted in urine unchanged” value in series [4] (setting [20]) is “≈ 3%”.
On to `CCOc1cc(CC(=O)N[C@@H](CC(C)C)c2ccccc2N2CCCCC2)ccc1C(=O)O` [repaglinide], for which the “fraction of unchanged drug excreted through urine (fe)” value in series [7] (healthy volunteers) is on record as below 0.1%. For the same compound, in series [7] (subjects with severe renal impairment, after 1 week of treatment), the mean half-life increase is listed as around 4 fold.
